# The source made the active and inactive calls.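 How the source made its calls, unless noted: active means inhibition above 20% together with a positive visual image hit; inconclusive means visual image hit but inhibition not above 20%; inactive means no visual image hit.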
# How the values were obtained:
# [1] = inhibitors of TNFa-induced NFkB p65 translocation, primary screen, imaging, HUVEC, MLSMR starter and 10KST1 sets (AID 438); conditions: HUVEC TNFa-induced p65 nuclear translocation; cell count: measured here: nuclei count (cytotoxicity indicator), at 2.08 µM; inhibition: at 2 µM, stronger effect = higher value, 0% TNFa-plus-vehicle, 100% no-TNFa wells;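 further: compound added about 3h40 before a 20 min TNFalpha stimulation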;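 on inhibition: signal is the nuclear over cytoplasmic p65 intensity ratio per well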
# [2] = inhibitors of mutant huntingtin aggregation, primary screen, imaging, exon1htt(103Q)mCFP cells, high-content imaging (AID 483;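 active means visual image review flags a hit and inhibition of aggregation exceeds 20%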;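 further: compound exposure lasted 3 days before fixation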;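 on nuclei count: percent of the per-plate median nuclei count of sample wells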); conditions: exon1htt(103Q)mCFP cell line, aggregate imaging, at 2 µM; inhibition of aggregation: stronger effect = higher value; nuclei count: measured here: cell count, toxicity
# [3] = inhibitors of E-selectin induction by TNFa, primary screen, imaging, HUVEC, immunofluorescence, MLSMR starter and 10KST1 sets (AID 487;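 active means visually confirmed hit in the image check and inhibition above 20%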;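 on inhibition: signal is fraction of cell area covered by stained E-selectin grains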;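 on nuclei count: 100% = median nuclei count of all wells on the same plate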); conditions: HUVEC TNFalpha-induced E-selectin immunofluorescence imaging, at 2 µM; inhibition: stronger effect = higher value; nuclei count: measured here: cell number, toxicity
# [4] = biological target: Voltage-gated potassium channel subunit beta-2 (Rattus norvegicus) (UniProt P62483); test: KvBeta enzyme negative modulators, primary screen, biochemical, NADPH fluorescence (AID 622;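 active means fluorescence slope higher than the sample average by over 3 SD, cut at about -0.22 in these data, passing the limit was not always enough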;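 further: slope of raw intensity against log time taken from 70 to 1610 s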); conditions: recombinant KvBeta, 4-cyanobenzaldehyde reduction, at 10 µM, stronger effect = higher value
# [5] = biological target: Voltage-gated potassium channel subunit beta-2 (Rattus norvegicus) (UniProt P62483); test: KvBeta positive modulators, primary screen, biochemical, NADPH fluorescence (AID 623;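 active means NADPH fluorescence slope more negative than the mean of all samples by about 3 SD, 99.7% confidence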;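 further: fluorescence intensity change per second fitted from 20 to 320 s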); conditions: Recombinant KvBeta, NADPH fluorescence decrease slope, 10 min; at 10 µM; stronger effect = lower value
# [6] = biological target: Muscarinic acetylcholine receptor M4 (Homo sapiens) (UniProt P08173); test: compounds altering M4/GIRK thallium flux, either direction, primary screen, M4 allosteric agonist project, cell-based, HEK293 M4/GIRK, BTC-AM (AID 625;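 active means fluorescence slope after compound addition differing from the mean of all tested samples at 99.7% confidence, mostly higher but some lower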;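 further: thallium influx through GIRK channels coupled to M4 in HEK293 cells with BTC-AM dye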); conditions: at 10 µM, actives lie on both sides
# Procedure, shortened: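 Material: HEK293 cells with M4 receptor and GIRK channels; Times: cells overnight at 37 °C, BTC-AM loading 1 h, reads 2 min total; Technique: kinetic BTC-AM fluorescence sampled at 1 Hz, 10 s pre-addition baseline; Read-out basis: slope over 15–24 s of trace normalized to starting intensity; Controls: carbachol positive, DMSO negative.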
# [7] = inhibitors of Sendai virus-induced IRF3 signaling, primary screen, TLR/RLR signaling modifier project, cell-based, Sendai virus stimulus, luciferase, 10K MLSCN set (AID 602276;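 active means inhibition at or above 50% at 10 µM; inactive means inhibition below 50%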;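 further: firefly luciferase from ISG56 promoter only with Renilla not read in this screen; 0% = Sendai virus plus DMSO and 100% = medium plus DMSO without virus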); conditions: HEK293 RL24 IRF3 luciferase reporter, at 10 µM, stronger effect = higher value
# [8] = inhibitors of poly I:C-induced TLR3 signaling, primary screen, cell-based, poly I:C stimulus, luciferase, 10K MLSCN set (AID 602277;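 active means inhibition of the reporter signal at or above 50%; inactive means inhibition below 50%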); conditions: HEK293-TLR3 RL24 IRF3 luciferase reporter, at 10 µM, stronger effect = higher value
# Chain of Muscarinic acetylcholine receptor M4 (Homo sapiens) (P08173 whole entry, looked up): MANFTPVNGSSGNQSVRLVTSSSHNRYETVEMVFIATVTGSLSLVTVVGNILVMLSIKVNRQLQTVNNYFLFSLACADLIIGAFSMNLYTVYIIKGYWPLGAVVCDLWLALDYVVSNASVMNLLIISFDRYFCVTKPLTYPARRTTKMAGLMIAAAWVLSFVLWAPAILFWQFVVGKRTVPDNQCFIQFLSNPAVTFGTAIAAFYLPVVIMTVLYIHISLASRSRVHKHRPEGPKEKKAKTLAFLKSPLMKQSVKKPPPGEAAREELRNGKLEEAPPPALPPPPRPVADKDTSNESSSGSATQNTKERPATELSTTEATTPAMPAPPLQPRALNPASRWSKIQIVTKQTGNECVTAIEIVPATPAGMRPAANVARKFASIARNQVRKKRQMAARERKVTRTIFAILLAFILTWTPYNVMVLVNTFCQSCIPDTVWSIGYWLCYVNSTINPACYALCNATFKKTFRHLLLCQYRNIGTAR
# Chain of Voltage-gated potassium channel subunit beta-2 (Rattus norvegicus) (P62483 whole entry, looked up): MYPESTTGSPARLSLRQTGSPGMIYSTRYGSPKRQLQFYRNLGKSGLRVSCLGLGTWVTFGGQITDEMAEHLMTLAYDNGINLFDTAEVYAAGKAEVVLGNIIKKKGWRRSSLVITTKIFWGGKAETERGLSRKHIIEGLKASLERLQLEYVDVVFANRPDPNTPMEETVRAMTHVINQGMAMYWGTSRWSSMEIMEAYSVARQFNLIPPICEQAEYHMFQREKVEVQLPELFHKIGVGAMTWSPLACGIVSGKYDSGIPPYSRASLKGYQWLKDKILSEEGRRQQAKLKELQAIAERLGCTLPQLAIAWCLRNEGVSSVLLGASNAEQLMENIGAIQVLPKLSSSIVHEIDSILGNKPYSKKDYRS
SMILES,cell count [1],inhibition [1],inhibition of aggregation [2],nuclei count [2],inhibition [3],nuclei count [3],fluorescence slope [4],NADPH fluorescence slope [5],fluorescence slope [6],inhibition [7],inhibition [8]
CC(C(=O)N1CCCCC1)n1sc2ccccc2c1=O (stereo not drawn),355,-10.8% (inactive),-13.5% (inactive),111%,-96.4% (inactive),109%,-0.479 (inactive),-0.000258 (inactive),0.00498 (inactive),-14.1% (inactive),-35.6% (inactive)
COc1ccc(NC(=O)N2CCC(O)(c3cccnc3)CC2)c(OC)c1,643,-6.3% (inactive),13% (inactive),88.6%,-161% (inactive),145%,-0.558 (inactive),-3.4e-05 (inactive),0.00818 (inactive),10.9% (inactive),12.7% (inactive)
C1=CC2CC1CC2CN1CCN(c2ccccc2)CC1 (stereo not drawn),411,1.5% (inactive),-19.6% (inactive),114%,-37.7% (inactive),100%,-0.479 (inactive),-2.1e-05 (inactive),0.00448 (inactive),2.18% (inactive),4.2% (inactive)
CCOC(=O)c1ccccc1NC(=O)COC(=O)C1=COCCO1,595,-3.1% (inactive),14% (inactive),61.5%,-92% (inactive),95.5%,-0.286 (inactive),-3.3e-05 (inactive),0.00593 (inactive),15.1% (inactive),2.55% (inactive)
CCN(Cc1nc2cc(OC)c(OC)cc2c(=O)[nH]1)C(=O)c1ccc(S(=O)(=O)N(C)C)cc1,311,11.1% (inactive),-0.9% (inactive),119%,14.8% (inactive),89.6%,-0.399 (inactive),-0.000108 (inactive),0.00948 (inactive),13.8% (inactive),28.7% (inactive)
C=CCn1cnc2c(NCc3ccccc3)ncnc21,387,-13.3% (inactive),3% (inactive),98.8%,20.4% (inactive),142%,-0.587 (inactive),3.1e-05 (inactive),0.00713 (inactive),-54.3% (inactive),-89% (inactive)
Cc1ccc(-c2cc(C(=O)Nc3cc(C)ccc3C)[nH]n2)c(O)c1,390,-4.3% (inactive),3.8% (inactive),120%,-50.5% (inactive),144%,-0.362 (inactive),2.9e-05 (inactive),0.00727 (inactive),-2.53% (inactive),-27.3% (inactive)
Cn1c2c(c(=O)n(C)c1=O)CN(CCCN1CCOCC1)CN2,541,-5% (inactive),9.8% (inactive),115%,41.5% (inactive),90.5%,-0.595 (inactive),2.4e-05 (inactive),0.00524 (inactive),8.17% (inactive),16.9% (inactive)
Cc1ccc(-c2[nH]nc3c2C(c2ccoc2)C(C#N)=C(N)O3)cc1C (stereo not drawn),853,3.6% (inactive),7.7% (inactive),92.5%,-111% (inactive),126%,-0.474 (inactive),-5.3e-05 (inactive),0.00509 (inactive),23.8% (inactive),16.8% (inactive)
COc1ccc(-n2nc(C(=O)Nc3ccc4c(c3)OCO4)c3c4ccccc4n(C)c3c2=O)cc1,218,4.3% (inactive),-21.9% (inactive),47.3%,-66% (inactive),97.1%,-0.566 (inactive),4e-06 (inactive),0.0112 (active),10.3% (inactive),24.3% (inactive)
O=C(CCN1CCN(CCO)CC1)Nc1ccc(OCc2ccccc2)cc1,278,4.8% (inactive),-5.1% (inactive),98.3%,-29.4% (inactive),105%,-0.584 (inactive),-2.1e-05 (inactive),0.00748 (inactive),-11.3% (inactive),0.289% (inactive)
CCOc1ccc(NC(=O)c2ccncc2)cc1,631,3.6% (inactive),8.2% (inactive),98.3%,-122% (inactive),106%,-0.466 (inactive),-4.7e-05 (inactive),0.0047 (inactive),-5.38% (inactive),-19.1% (inactive)
COc1ncnc2c1N=C1CC(C)(C)CC(N)=C1S2,309,0.8% (inactive),-0.2% (inactive),115%,-16.2% (inactive),115%,-0.37 (inactive),-3.5e-05 (inactive),0.00511 (inactive),13.3% (inactive),35% (inactive)
COc1ccc(CC(=O)NCc2cccs2)cc1,568,-20.6% (inactive),-32.4% (inactive),103%,-83.1% (inactive),140%,-0.399 (inactive),0.000126 (inactive),0.0067 (inactive),31% (inactive),16.3% (inactive)
CC1(C)NC(=O)N(CCCOc2ccc(Br)cc2Cl)C1=O,278,-10% (inactive),-8.8% (inactive),110%,-4.9% (inactive),119%,-0.458 (inactive),-2.9e-06 (inactive),0.00559 (inactive),-28.8% (inactive),-113% (inactive)
C/C(Cl)=C\Cn1c(Nc2ccc(C)cc2)nc2c1c(=O)n(C)c(=O)n2C,533,-1.1% (inactive),24.5% (inactive),78.9%,-73.9% (inactive),117%,-0.572 (inactive),-4.2e-05 (inactive),0.00543 (inactive),16.1% (inactive),17.5% (inactive)
CCCN(S(=O)(=O)c1ccc(OCC)cc1)S(=O)(=O)c1cccs1,457,7.4% (inactive),-7.2% (inactive),109%,-52.8% (inactive),101%,-0.481 (inactive),0.0001 (inactive),0.00646 (inactive),-4.95% (inactive),2.38% (inactive)
Oc1ccc2[nH]cnc2c1CN1CCCCC1,405,2.2% (inactive),5.5% (inactive),88.7%,8% (inactive),95.1%,-0.569 (inactive),-0.000119 (inactive),0.00526 (inactive),15.4% (inactive),25.1% (inactive)
COc1cccc(CNC(=O)C2CCN(c3cnccn3)CC2)c1,399,-8.4% (inactive),17.9% (inactive),98.8%,-82.7% (inactive),86.8%,-0.548 (inactive),5.8e-06 (inactive),0.00424 (inactive),18.8% (inactive),18.1% (inactive)
CCn1ncc(C2=NOC(C(=O)NCc3ccccc3)C2)c1C (stereo not drawn),309,-20.8% (inactive),-64.1% (inactive),2.2%,-53.2% (inactive),105%,-0.446 (inactive),3.3e-05 (inactive),0.00637 (inactive),17.4% (inactive),73.3% (active)
COc1ccc(OCc2cccc(C(=O)O)c2)cc1,623,-1.6% (inactive),-9.3% (inactive),55.9%,20.3% (inactive),111%,-0.511 (inactive),5e-05 (inactive),0.00513 (inactive),46.4% (inactive),42.2% (inactive)
O=C(Nc1ccc(N2CCOCC2)cc1)Nc1ccc2nc(-c3ccco3)c(-c3ccco3)nc2c1,695,-0.7% (inactive),-8.6% (inactive),98.1%,-177% (inactive),140%,-0.516 (inactive),-5.3e-05 (inactive),0.00225 (inactive),38.7% (inactive),0.682% (inactive)
COC(=O)c1ccccc1NC(=O)Cn1c(-c2nonc2N)nc2ccccc21,363,5.8% (inactive),-2.5% (inactive),1.9%,-162% (inactive),102%,-0.537 (inactive),-5.1e-05 (inactive),0.00504 (inactive),47.8% (inactive),30% (inactive)
COC(=O)c1cc(-c2c(C)nn(-c3ccccc3)c2C)n[nH]1,391,1.1% (inactive),-8.1% (inactive),111%,8.5% (inactive),95.5%,-0.447 (inactive),2.5e-05 (inactive),0.00494 (inactive),-13.2% (inactive),-66.7% (inactive)
O=C(CSc1nc2ccccc2c(=O)n1CCC(=O)N1CCCCC1)NCc1ccccc1,495,-7.5% (inactive),1% (inactive),103%,16.9% (inactive),101%,-0.507 (inactive),1.6e-05 (inactive),0.00538 (inactive),17.4% (inactive),24.1% (inactive)
COc1ccc(NCc2nnc(SCC(=O)Nc3cc(C)cc(C)c3)o2)cc1,396,-1.1% (inactive),8.7% (inactive),101%,36.7% (inactive),79.5%,-0.4 (inactive),-0.000139 (inactive),0.00688 (inactive),11% (inactive),22.6% (inactive)
CSc1nnc(-c2nnc(SC)n2-c2ccccc2)n1-c1ccccc1,879,-9.3% (inactive),-8% (inactive),109%,-143% (inactive),123%,-0.532 (inactive),-2.1e-05 (inactive),0.00464 (inactive),9.27% (inactive),27.2% (inactive)
CC(C)=CC(=O)OCC(=O)NC(=O)NC(C)(C)C,220,13.1% (inactive),14.1% (inactive),97.7%,3.9% (inactive),98.5%,-0.591 (inactive),-1.3e-05 (inactive),0.00792 (inactive),-2.29% (inactive),9.61% (inactive)

# From PubChem BioAssay
